Source: the RNAGym collection of RNA variant scans (doi:10.1126/science.aae0568)
Fewer inactive variants are shown than the library holds.

B1: tRNA (parent)
chain: GUUCCGUUGGCGUAAUGGUAACGCGUCUCCCUCCUAAGGAGAAGACUGCGGGUUCGAGUCCCGUACGGAACG

Variants of: B1
Assay: yeast fitness relative to wild type (ratio to wild type); higher = fitter; tRNA-Arg(CCU), competitive growth, 37 C, YPD
Method in brief: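 A pool of Saccharomyces cerevisiae strains, each with a tRNA-Arg(CCU) gene variant at the native genomic locus, was competed in YPD at 37°C for 24 hours across six parallel replicates. The variants had been chemically synthesised at a 3% per-site mutation rate over 69 sites, and gene amplicons before and after competition were read by 100-nucleotide paired-end sequencing. Darwinian fitness relative to wild type rested on changes in genotype frequencies. Genotypes required ≥ 100 starting reads, and estimates < 0.5 were set to 0.5.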

Variant | yeast fitness
C22U U26A C34A A37U G48C | 0.799
C22U U54C C66G | ≤ 0.5
C22U G41C | 0.698
G23A C49A G58A | ≤ 0.5
G23A U53C C66A | ≤ 0.5
G23A U35C | 0.572
G23A A36U | 0.536
G23A A36C | 0.586
C22U C46A G67A | 0.657
G23C A65U | 0.585
G23C C24A G50A A70U | ≤ 0.5
G23A A42G | 0.747
C22U C55U G67C | ≤ 0.5
C22U G51C | 0.512
G23A A36U A40C G52A C61G | 0.639
C22U G25A A65U | 0.687
G23A A57G | 0.715
C22U C31A A37C U47C G67A | ≤ 0.5
C22U C46G C49G | 0.564
G23C C24G U32G A42C G44A G51C C60U | ≤ 0.5
C22U U26A U47C | ≤ 0.5
G23A C46A | 0.882
G23C C31U | 0.579
G23C A37C A42G C46G C66U | ≤ 0.5

Variant | yeast fitness
C22U C60U | 0.723
C22U A40U G48A | ≤ 0.5
C22U U53C C61G G67A A69C | ≤ 0.5
G23A C24U A37C G41C U54C U64C | ≤ 0.5
C22U G58C A69G | 0.602
G23C A42G G56A | ≤ 0.5
G23C C29G G63C C66G | ≤ 0.5
C22U C27G A69U | 0.508
G23A U47A | 0.796
G23C C31A C62A | 0.527
C22U U32C G52A C61U | ≤ 0.5
G23A A40G C46G | ≤ 0.5
G23A C29U C33G A42G | ≤ 0.5
G23A A36U G39C A70C | ≤ 0.5
C22U G23A G56A | ≤ 0.5
G23A C33G A70U | ≤ 0.5
G23A C24G A37C | 0.506
C22U C30U U47A | ≤ 0.5
G23A C30A U54C C55U | ≤ 0.5
G23C C24G C33G A40U A70G | ≤ 0.5
C22U C27U C55A A57U C61G | ≤ 0.5
C22U C31G C49U A65G | ≤ 0.5
G23C A36U C46G C60U | 0.591
C22U G25C U28C A36G G51A G67A | ≤ 0.5

Variant | yeast fitness
C22U A40G C46U G63A | ≤ 0.5
C22U A45C G50A G67C A69C | ≤ 0.5
C22U C34G A36U | 0.519
C22U U28C C29G C33A C62U G63A U64A | ≤ 0.5
G23A C30U G39A C60G | ≤ 0.5
G23C C29U A36C C49G A70U | 0.53
C22U U28A C29U G38A | ≤ 0.5
C22U C55U | 0.686
C22U C55G | 0.578
G23C C30G G63A | ≤ 0.5
G23A C30U A37U G41C | 0.634
C22U G56C | 0.608
C22U U35A | 0.553
C22U C30G G51C G56U | ≤ 0.5
C22U U64A | 0.837
C22U U35A G67U | ≤ 0.5
C22U C60U A70U | 0.678
G23A G52C | 0.564
C22U G48A C55U | 0.599
C22U G25C C33A | 0.552
G23A A42G A45U G63C U64C A65G | ≤ 0.5
G23A A42G C61U | ≤ 0.5
C22U C27U U32A C66U G67C | ≤ 0.5
C22U A43G | 0.835

Variant | yeast fitness
C22U A43U | 0.788
C22U C61A C66U | ≤ 0.5
C22U C30U A40C C55A A65G | ≤ 0.5
G23A C31G A45C G52C | ≤ 0.5
C22U U32C C61G A69C | ≤ 0.5
C22U G38A | 0.748
G23A A36C U47C G48C | ≤ 0.5
C22U G44A C46G G51A C66G | ≤ 0.5
C22U A37U U53G | ≤ 0.5
C22U G39C G48C | 0.516
G23A C34A A43U U47C | 0.577
C22U A37U G58A A69C | ≤ 0.5
G23A A40U A70G | 0.537
C22U A42G U53C C55G A70U | ≤ 0.5
G23A U26G A65C | ≤ 0.5
G23C A36C A45C G58A G68C | ≤ 0.5
G23C C24U A37C U53C | ≤ 0.5
C22U U28C C34U A40C U64A | 0.762
G23A C31U A70U | 0.528
G23A A42U C61G U64A | ≤ 0.5
G23A G41C C49G | 0.854
G23C A37G A42U G48C C49U | ≤ 0.5
G23C C27G C55G G56A G58A C66G A70U | ≤ 0.5
C22U C30G A57U | ≤ 0.5

Variant | yeast fitness
C22U A40G A43U C46G C49G | ≤ 0.5
G23A C30U C55A G63A | ≤ 0.5
G23A G25C G51A | 0.661
C22U C60G U64G | ≤ 0.5
C22U C27A G58A | 0.568
G23C C27U G56A G63C | 0.573
G23C C24U A37C G50C | ≤ 0.5
G23A C33G C62A | 0.742
C22U C29A U47C G68A A69C | ≤ 0.5
C22U G25C C62U | 0.67
G23A G38A G67C | ≤ 0.5
C22U C34G G39A C66U | ≤ 0.5
C22U C30U A37G C66U | ≤ 0.5
C22U C24G C49G G56A | ≤ 0.5
C22U G25A C55U C66U | ≤ 0.5
C22U G39A C49G | ≤ 0.5
C22U C31G A43U | 0.612
G23A G51A C66U | ≤ 0.5
G23A C29A C31U A42G A43C U54G | ≤ 0.5
G23A C34U C66U | 0.586
G23C A37U U47C C55U C60G C66U | ≤ 0.5
G23A U59C | 0.799
C22U C24G C55U | ≤ 0.5
C22U U53C G68C | ≤ 0.5

Variant | yeast fitness
C22U C24A A42U C49U C61U | ≤ 0.5
C22U U32A C46G G52C C62U | ≤ 0.5
G23A C62U | 0.781
G23A C62G | 0.782
G23A C31U | 0.731
G23A C31G | 0.811
G23A C29G U64A | ≤ 0.5
C22U U28A C33G G58A C66U | ≤ 0.5
G23A C29U C31U A42G | ≤ 0.5
G23A C24U | 0.94
G23A C49U | 0.735
G23C C33G C46A C66A | 0.596
C22U C27G U28G U32G A45G | ≤ 0.5
C22U U53A | 0.673
C22U U53G | ≤ 0.5
C22U C27U | 0.713
C22U C27G | 0.721
C22U C24U C33U A40U | ≤ 0.5
C22U A40G C61U A70U | 0.547
G23C C27A A57U A69U | ≤ 0.5
C22U U28C C49A | ≤ 0.5
C22U U26A U47C C62A | ≤ 0.5
G23A A36G A57C C60A | ≤ 0.5
G23A C27U | 0.706

Variant | yeast fitness
G23A G63A | 0.7
C22U C30U C33U U47A G58A A65C | ≤ 0.5
G23A G58A | 0.715
G23A G58C | 0.885
G23C C24G C34G U64A G67A | ≤ 0.5
G23A A43U C49U C62U | ≤ 0.5
C22U G25C C31U | 0.625
C22U C29A G68A A69C | 0.55
C22U G44C | 0.812
C22U C49U U64A | 0.53
C22U G38C A65U C66U | 0.547
C22U G23C C55U C60G | 0.54
C22U C24G C30G A40U | ≤ 0.5
G23A C49U G63A A65C | ≤ 0.5
G23C A37G C66A | ≤ 0.5
G23A U26G A40C C46G C60G | ≤ 0.5
C22U C49G | 0.87
G23A A36G C61U A65U | ≤ 0.5
G23A C24U C61U | 0.64
C22U C29U G39A G41A | ≤ 0.5
G23A C29G U32C A45U C60G C61U A69G | ≤ 0.5
G23A C29A G48A C55A | ≤ 0.5
G23C A43U | 0.733
